The entries come from a sample that favours hits as a whole.
E-sel inducer = induces E-selectin expression in human endothelial cells | P16581 | HUVEC E-selectin immunofluorescence imaging; normalized: neutral wells 0, TNF-alpha wells 100 | activation, % at 7.58 µM | hit rate 0.37% among 260,000;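 active means mean E-selectin-positive cell signal at least 10% of the positive control, reached in at least 60% of replicates, without over 20% cell loss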
Target sequence (P16581 whole entry, looked up): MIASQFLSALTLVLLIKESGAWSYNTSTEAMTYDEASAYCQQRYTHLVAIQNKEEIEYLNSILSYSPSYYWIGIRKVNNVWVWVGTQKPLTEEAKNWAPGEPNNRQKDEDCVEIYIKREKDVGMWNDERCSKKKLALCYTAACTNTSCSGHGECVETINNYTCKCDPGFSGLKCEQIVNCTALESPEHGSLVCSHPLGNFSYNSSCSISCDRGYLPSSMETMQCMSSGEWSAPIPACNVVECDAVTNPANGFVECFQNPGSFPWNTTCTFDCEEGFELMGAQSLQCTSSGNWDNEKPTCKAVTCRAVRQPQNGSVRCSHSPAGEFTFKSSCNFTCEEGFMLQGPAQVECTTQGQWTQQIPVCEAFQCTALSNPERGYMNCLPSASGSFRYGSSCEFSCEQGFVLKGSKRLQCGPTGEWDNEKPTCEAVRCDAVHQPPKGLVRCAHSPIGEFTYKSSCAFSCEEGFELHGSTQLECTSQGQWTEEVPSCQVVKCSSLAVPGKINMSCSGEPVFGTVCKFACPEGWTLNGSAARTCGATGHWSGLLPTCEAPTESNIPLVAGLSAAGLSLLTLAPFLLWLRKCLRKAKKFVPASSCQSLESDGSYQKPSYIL
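System: HUVEC / Compound: single concentration / Signal: immunofluorescence imaging / Read-out: percent E-selectin-positive cells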
* hit, by the source's call.

SMILES | E-sel inducer
COc1cccc(S(=O)(=O)N[C@H]2CC[C@@H](CCNC(=O)Cc3ccncc3)O[C@H]2CO)c1 | 0
CCn1c(SCC(=O)N(C)C)nc2cc(S(=O)(=O)N3CCCCC3)ccc21 | 16
N#Cc1ccc(-c2ccc([C@H]3[C@@H](CO)N4C(=O)CN(C(=O)C5CCC5)C[C@@H]34)cc2)cc1 | 0
Cc1cc(C)c2nc(NC(=O)c3ccc4c(=O)n5c(nc4c3)CCCCC5)sc2c1 | 35*
COc1ccc(NC(=O)N(C)C[C@@H]2Oc3ccc(NC(=O)CCCCCC(=O)Nc4ccccc4N)cc3CC(=O)N([C@@H](C)CO)C[C@@H]2C)cc1 | -6
C[C@@H](O)C#Cc1cnc2c(c1)C(=O)N([C@@H](C)CO)C[C@H](C)[C@H](CN(C)C(=O)Cc1ccncc1)O2 | -1
CC=Cc1ccc2n(c1=O)C[C@@H]1[C@@H](CO)[C@H](C(=O)NCC3CC3)N(Cc3ccccn3)[C@H]21 (mixture of isomers) | 0
C[C@]12c3[nH]c4ccc(Cl)cc4c3CCN1C(=O)[C@@H](CC(=O)NCc1ccco1)C[C@@H]2C(=O)N1CCCCC1 | 53*
C=CCOc1cccc(C2C(C(=O)c3ccco3)=C(O)C(=O)N2Cc2cccnc2)c1 (configuration not stated) | 33*
COC(=O)c1cc2c(cc1Cl)N1CCCCCC1=NS2(=O)=O | 0
C[C@@H]1CCCCO[C@@H](CN(C)S(=O)(=O)c2ccc(F)cc2)[C@@H](C)CN([C@@H](C)CO)C(=O)c2cc(NC(=O)Nc3ccccc3)ccc2O1 | 0
O=C(Nc1nnc(SCc2ccc(F)cc2)s1)c1cnccn1 | 1
O=C1NC(=S)S/C1=C\C=C\c1ccc([N+](=O)[O-])o1 | 248*
Fc1ccc(/C=N/Nc2nn[nH]n2)cc1 | 1
CN1C(=O)c2cc(NC(=O)c3ccc(Cl)cc3)ccc2OC[C@H]2O[C@@H](CC(=O)O)CC[C@@H]21 | 0
O=S(=O)(c1ccc(NC(=S)NC23CC4CC(CC(C4)C2)C3)cc1)N1CCCCC1 | 0
O=C(NCC1CC1)[C@@H]1[C@@H](CO)[C@@H]2Cn3c(ccc(-c4cccnc4)c3=O)[C@H]1N2C(=O)C1CCCCC1 | 0
CN1c2ccc(-c3ccc(F)cc3)cc2[C@@H]2[C@@H](CCN2C(=O)c2ccc(F)cc2)[C@H]1CO | 1
CC(Oc1cc2oc(=O)c3c(c2cc1Cl)CCCC3)C(=O)NCC1CCC(C(=O)O)CC1 (configuration not stated) | 87*
c1ccc2c(c1)cnc1ccccc12 | -2
CN1CCN(C(=O)C[C@H]2CC[C@@H](NC(=O)Nc3ccccc3F)[C@@H](CO)O2)CC1 | -1
COc1ccc(CN(C)C[C@H]2Oc3ccc(NC(=O)NC(C)C)cc3CC(=O)N([C@H](C)CO)C[C@H]2C)cc1 | -5
COc1ccc(C(=O)Nc2nnc(S(=O)(=O)N3CCCCCC3)s2)cc1OC | 1
COc1ccc(CNC(=O)c2cc3c(c(-c4cccc(-c5cccc(C#N)c5)c4)n2)[C@@H](CCO)N([S@](=O)C(C)(C)C)C3)cc1 | 1
COc1ccc(-c2nc(NC(=O)Cn3cnnn3)sc2C)cc1 | 9
SMILES | E-sel inducer
O=C(c1cccc(F)c1)N1CC(=O)N2[C@@H](CO)[C@@H](c3ccc(C4=CCCC4)cc3)[C@@H]2C1 | 0
COc1ccc(CN(C)C[C@@H]2OCCCC[C@H](C)Oc3ccc(NC(=O)Cc4ccccc4)cc3C(=O)N([C@@H](C)CO)C[C@H]2C)cc1 | 0
C[C@@H]1CCCCO[C@H](CN(C)Cc2ccc(C(F)(F)F)cc2)[C@H](C)CN([C@H](C)CO)C(=O)c2cc(NC(=O)c3ccncc3)ccc2O1 | 0
CN1CCN(C(=O)c2cc3c(c(-c4cccc(Br)c4)n2)[C@@H](CCO)N(S(=O)C(C)(C)C)C3)CC1 (some centres not stated) | 0
C[C@@H]1CN([C@H](C)CO)C(=O)c2cc(NC(=O)Cn3cnnn3)ccc2O[C@H]1CN(C)S(=O)(=O)c1ccccc1 | 39*
Cc1ccc(CNS(=O)(=O)c2ccc(-n3cccn3)cc2)cc1 | 0
Fc1ccc(NC(=S)Nc2ccccc2OC(F)F)cc1Cl | 2
COc1ccc(OC)c2sc(NNC(=O)C3COc4ccccc4O3)nc12 (configuration not stated) | 8
COc1ccc(C(=O)OCC(=O)NCc2cccs2)c(OC)c1OC | 0
